Hits are enriched below; roughly 2.6% of the tested compounds scored in any of these assays.
ARFGAP1 inh: inhibitors of rat ARFGAP1; inhibition, % at 16.5 µM; 360,000 compounds, 0.26% hits; Q62848; Arfgap1-stimulated ARF1 GTP hydrolysis, GDP FP detection;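 active = inhibition above a per-plate limit, mean inhibition of low control wells plus 3 SD, cut at about 25% in these data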
Target sequence (Q62848 1-136 limits assumed): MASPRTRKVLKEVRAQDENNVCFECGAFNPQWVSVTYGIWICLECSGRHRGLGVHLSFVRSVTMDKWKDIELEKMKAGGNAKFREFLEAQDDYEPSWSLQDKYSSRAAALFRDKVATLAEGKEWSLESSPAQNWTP
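Repeats: one replicate per compound; assay system: rat Arfgap1 catalytic domain, aa 1-136; times: enzyme reaction 120 min at 25 °C after 20 min preincubation; detection: FP of antibody-bound GDP Alexa 633 tracer, ex 620/em 688 nm; benchmarks: high control wells lacking Arfgap1, low control full reaction with DMSO; reagent: human ARF1(Δ1-17)-GTP substrate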
ASAP1 inh: inhibitors of human ASAP1 ArfGAP activity. Q9ULH1. ASAP1-stimulated ARF1 GTP hydrolysis, GDP FP detection. inhibition, % at 16.5 µM. 360,000 compounds, 0.19% hits; in the data active = inhibition above about 25%
Target sequence (Q9ULH1 325-724 limits assumed): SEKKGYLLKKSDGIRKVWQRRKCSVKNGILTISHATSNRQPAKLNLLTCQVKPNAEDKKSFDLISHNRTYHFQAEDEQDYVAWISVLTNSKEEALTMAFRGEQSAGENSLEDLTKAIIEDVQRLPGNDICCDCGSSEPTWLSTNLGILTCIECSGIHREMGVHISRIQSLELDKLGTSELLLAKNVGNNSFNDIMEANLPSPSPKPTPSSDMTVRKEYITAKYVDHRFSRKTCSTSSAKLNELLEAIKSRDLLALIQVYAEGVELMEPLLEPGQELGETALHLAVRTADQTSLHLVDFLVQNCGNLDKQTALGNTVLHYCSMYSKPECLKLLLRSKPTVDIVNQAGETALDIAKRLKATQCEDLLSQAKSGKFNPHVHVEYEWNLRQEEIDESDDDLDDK
esBAF inh: blocks esBAF chromatin remodeling in mouse ES cells. Bmi1-luciferase knock-in reporter, 24 h; 100% = twice the neutral-well signal. reporter increase, % at 12.5 µM. 350,000 compounds, 2% hits. AID 602393; in the data active = activation above about 40%; inconclusive = no clear call, values can overlap the other calls;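 note: a rise in the Bmi1 reporter signal indicates esBAF inhibition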
SMARCA2 activ: activators of SMARCA2 function | MG213 cells, MMTV-luciferase reporter, dexamethasone, overnight | activation, % at 9.1 µM | 370,000 compounds, 1% hits | AID 652017; in the data active = activation above about 7.8%
SMARCA2 conf: SMARCA2 activation, confirmation screen. shares compounds with SMARCA2 activ. MG213 cells, MMTV-luciferase with dexamethasone, luminescence, overnight; MG213 cells expressing E1A, Rb sequestered; DMSO wells 0%, reference activator 100%. activation, % at 9.1 µM. 3,500 compounds, 30% hits. AID 652260;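 active = activation above its plate's cutoff, the mean activation of tested wells plus 3 SD, cut at about 7.9% in these data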
GAL4-VP16 Luc: activates GAL4-VP16 luciferase, flagging SMARCA2 activator hits. shares compounds with SMARCA2 activ. HEK293 GAL4-VP16 pG5luc reporter, luciferase luminescence; scaled: DMSO wells 0%, SAHA wells 100%. activation, % at 9.1 µM. 3,500 compounds, 41% hits. AID 686939;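 active = activation above the solvent-only control well mean plus 3 SD, averaged across control plates, cut at about 5.2% in these data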
A number is an active result; 0 = inactive; ? = inconclusive; - = no result shown.

SMILES | ARFGAP1 inh | ASAP1 inh | esBAF inh | SMARCA2 activ | SMARCA2 conf | GAL4-VP16 Luc
CC(C)c1ccc(/C=C2\SC(N3CCCC3)=NC2=O)cc1 | 0 | 0 | - | 8.3 | 0 | 0
Cc1ccc(NCCC(=O)c2cccs2)cc1 | 0 | 0 | 64.2 | 11.3 | 0 | 13.7
O=C(Nc1nc2ccsc2c(=O)s1)c1ccco1 | 0 | 0 | - | 13.5 | 10.0 | 6.4
CO[C@@H]1CN(C)C(=O)c2ccc(NC(=O)c3ccccc3F)cc2OC[C@H](C)N(CC2CC2)C[C@H]1C | - | - | 0 | - | - | -
c1ccc2c(c1)C1=NCCN1c1ccccc1-2 | 0 | 0 | - | 23.8 | 371.5 | 0
c1ccc(C[C@H]2CN=C(Nc3ccccc3)N2CC2CCC2)cc1 | 0 | 0 | 0 | 0 | - | -
COc1ccc(S(=O)(=O)N2CCCC2)cc1NC(=O)c1ccccc1 | 0 | 0 | 0 | 8.1 | 0 | 0
COc1ccc(-c2nc(C#N)c(NCc3ccco3)o2)cc1 | 0 | 0 | 0 | 0 | - | -
C[C@@H]1CN([C@@H](C)CO)C(=O)c2cc(N(C)C)ccc2O[C@@H](C)CCCCO[C@H]1CN(C)S(=O)(=O)c1ccccc1 | - | - | 0 | - | - | -
CC1(C)Cc2c(C#N)c(NCCO)nc(-c3ccco3)c2CO1 | 0 | 0 | 0 | 8.6 | 0 | 0
O=C(c1cc(-c2ccccc2O)on1)N1CCc2ccccc2C1 | 0 | 0 | 0 | 8.6 | 0 | 0
CC1Cc2ccccc2N1S(=O)(=O)c1cccc(C(=O)c2nccn2C)c1 (stereo not drawn) | 0 | 0 | 0 | 8.6 | 0 | 0
COc1ccc(NC(=O)C/C(C)=N/NC(=O)C(=O)Nc2cccc(Cl)c2C)c(OC)c1 | 0 | 0 | - | 0 | - | -
C[C@@H]1CCCCO[C@H](CN(C)C)[C@@H](C)CN([C@H](C)CO)C(=O)c2cc(NC(=O)C3CCCCC3)ccc2O1 | - | - | 0 | - | - | -
COc1ccc(Nc2c(-c3cc4ccccc4o3)nc3nc(C)cc(C)n23)cc1 | 0 | 0 | - | 8.6 | 0 | 0
O=C(NCCCc1ccccc1)c1ccc(Br)o1 | 0 | 0 | 0 | 9.7 | 0 | 0
O=C(NCC1CCCN1S(=O)(=O)c1cccs1)c1ccccc1F (stereo not drawn) | 0 | 0 | 0 | 8.4 | 0 | 0
CC(=O)c1ccc(NC(=S)NCCc2cccc(Cl)c2)cc1 | 0 | 0 | - | 8.0 | 0 | 10.7
O=C(NCc1ccccc1Cl)c1cc(=O)[nH]c2ccccc12 | 0 | 0 | 0 | 8.4 | 0 | 0
O=C(C[C@@H]1CC[C@@H]2[C@H](COC[C@@H](O)CN2Cc2nccs2)O1)NCc1ccccc1 | - | - | 0 | - | - | -
CCCOc1ccc(C(=O)NNC(=S)NC(=O)c2cccs2)cc1 | 0 | 0 | 0 | 13.0 | 0 | 0
C[C@@H]1CN([C@@H](C)CO)C(=O)CCCn2cc(nn2)CO[C@@H]1CN(C)S(C)(=O)=O | - | - | 0 | - | - | -
O=C(C[C@H]1CC[C@@H]2[C@H](COC[C@H](O)CN2Cc2ccc(Cl)cc2)O1)Nc1nccs1 | - | - | 0 | - | - | -
COc1cc(/C=N/OCC(=O)Nc2cc(C)cc(C)c2)ccc1OCc1ccc(Cl)cc1 | 0 | 0 | - | 0 | - | -
O=c1cc(-c2ccccc2)oc2cc(O)cc(O)c12 | 0 | 0 | 0 | 8.5 | 0 | 7.5
SMILES | ARFGAP1 inh | ASAP1 inh | esBAF inh | SMARCA2 activ | SMARCA2 conf | GAL4-VP16 Luc
Oc1ccc(NC(=S)N=Nc2c(O)[nH]c3ccccc23)cc1 | 0 | 0 | 65 | 9.7 | 0 | 15
O=C(Cn1c(=O)c2sccc2n(Cc2ccc([N+](=O)[O-])cc2)c1=O)NCCc1ccccc1 | 0 | 0 | - | 10.2 | 0 | 0
O=C(C[C@H]1CC[C@H]2[C@@H](COC[C@H](O)CN2Cc2cc(F)ccc2F)O1)N1CCc2ccccc2C1 | - | - | 0 | - | - | -
COc1cccc(NC(=O)N(C)C[C@@H]2Oc3ncc(C4=CCCCC4)cc3C(=O)N([C@@H](C)CO)C[C@H]2C)c1 | - | - | 0 | - | - | -
COc1cc(NC(=O)c2ccccc2)ccc1NC(=O)c1cc2ccccc2o1 | 0 | 0 | 0 | 0 | - | -
COc1ccc(C(=O)NCCN(C)C)c2nc3ccccc3cc12 | 0 | 0 | - | 12 | 95 | 7.3
O=C(N[C@@H]1CC[C@H](CCNC(=O)C2CC2)O[C@H]1CO)c1ccncc1 | - | - | 0 | - | - | -
C[C@@H]1CCCCO[C@H](CN(C)S(=O)(=O)c2cn(C)cn2)[C@@H](C)CN([C@@H](C)CO)C(=O)c2cc(NC(=O)Nc3ccc(F)cc3)ccc2O1 | - | - | 0 | - | - | -
Cc1ccc(Oc2ccc(NC(=O)c3ccco3)cc2)cc1 | 0 | 0 | 0 | 0 | - | -
COc1cc(/C=C2\Oc3cc(O)ccc3C2=O)ccc1O | 0 | 0 | 45.5 | 10.2 | 17.5 | 10.4
Cc1ccc(NC(=S)NCc2cccs2)c(C)c1 | 0 | 0 | 0 | 10.2 | 0 | 0
Cc1cc(OCc2cc(C(=O)NC3CCC3)no2)cc(C)c1Cl | - | - | 0 | - | - | -
CN(C)CCNC(=O)c1cccc2nc3c(ccc4ccccc43)nc12 | 0 | 0 | - | 19 | 32 | 0
COc1cccc(CNC(=O)[C@H]2[C@H](CO)[C@H]3Cn4c(ccc(-c5ccncc5)c4=O)[C@@H]2N3C(C)=O)c1 | - | - | 0 | - | - | -
C[C@H](CO)N1C[C@H](C)[C@@H](CN(C)Cc2cncnc2)Oc2ncc(C#CC3CCCCC3)cc2C1=O | - | - | 0 | - | - | -
COc1ccc(S(=O)(=O)N(C)C[C@H]2OCCCC[C@@H](C)Oc3ccc(NS(=O)(=O)c4c(C)noc4C)cc3C(=O)N([C@@H](C)CO)C[C@H]2C)cc1 | - | - | 0 | - | - | -
C[C@@H]1CN([C@@H](C)CO)C(=O)CCCn2cc(nn2)CO[C@@H]1CN(C)C(=O)Nc1cccc(F)c1 | - | - | 0 | - | - | -
Cc1csc(NC(=O)c2cc(C)on2)n1 | 0 | 0 | 0 | 10.6 | 0 | 7.5
O=C(Nc1ccc(F)cc1)c1cnccn1 | 0 | 0 | 0 | 8.7 | 0 | 0
COc1ccc(C(=O)OCC(=O)c2cc(OC)ccc2OC)c(OC)c1 | 0 | 0 | 0 | 0 | - | -
C[C@@H]1CN([C@H](C)CO)C(=O)c2cc(NS(=O)(=O)c3ccccc3)ccc2O[C@@H]1CN(C)Cc1ccc(C(=O)O)cc1 | - | - | 0 | - | - | -
CCC(=O)Nc1cccc(NC(=S)NC(=O)c2cc3ccccc3o2)c1 | 0 | 0 | - | 11.6 | 0 | 15.3
Cc1cc2[nH]c(=O)c(=O)[nH]c2cc1S(=O)(=O)N1CCN(c2ccccc2)CC1 | 0 | 0 | 0 | 0 | - | -
O=C(C[C@@H]1CC[C@@H]2[C@H](COC[C@@H](O)CN2Cc2ccc(Cl)cc2)O1)NCc1cccc(F)c1 | - | - | 0 | - | - | -
CCC(=O)Nc1ccc2c(c1)OC[C@@H](C)N(C(=O)CC1CC1)C[C@@H](C)[C@@H](OC)CN(C)C2=O | - | - | 0 | - | - | -
SMILES | ARFGAP1 inh | ASAP1 inh | esBAF inh | SMARCA2 activ | SMARCA2 conf | GAL4-VP16 Luc
COc1cccc(C2C(C(=O)Nc3nc4ccccc4s3)=C(C)NC3=C2C(=O)CC(C)(C)C3)c1OC (stereo not drawn) | 0 | 0 | 0 | 0 | - | -
N#Cc1cc2c(nc1SCc1ccncc1)CCC2 | 0 | 0 | 43.5 | 11.6 | 0 | 0
O=C(Cc1cccs1)N/N=C/C(Cl)=C/c1ccccc1 | 0 | 0 | - | 0 | - | -
COc1ccc(NC(=O)N(C)C[C@H]2OCCCC[C@H](C)Oc3ccc(NS(=O)(=O)c4ccc(F)cc4)cc3C(=O)N([C@@H](C)CO)C[C@@H]2C)cc1 | - | - | 0 | - | - | -
COc1ccc(-c2nc3c(C(=O)NCCN(C)C)cccc3c3ccccc23)cc1 | 0 | 0 | - | 12 | 26 | 0
CC(C)(C)c1cc(C(=O)NNC(=O)Nc2ccccc2)n(Cc2ccccc2)n1 | 0 | 0 | 0 | 0 | - | -
